PMC5199138 (Cancer chemotherapy and pharmacology, 2016)
“Also recorded” adds a separate entry of the source.

Tests used:
[1] = system: patients with advanced solid tumors; test: Phase I trial, weekly schedule; format: in vivo
Top1 [2] = biological target: T1, Top1 (Homo sapiens, UniProt P11387); test: Top1 levels in paired tumor biopsies; format: in vivo; details: of the 8 patients on the daily schedule
T1 sequence (P11387 1-765): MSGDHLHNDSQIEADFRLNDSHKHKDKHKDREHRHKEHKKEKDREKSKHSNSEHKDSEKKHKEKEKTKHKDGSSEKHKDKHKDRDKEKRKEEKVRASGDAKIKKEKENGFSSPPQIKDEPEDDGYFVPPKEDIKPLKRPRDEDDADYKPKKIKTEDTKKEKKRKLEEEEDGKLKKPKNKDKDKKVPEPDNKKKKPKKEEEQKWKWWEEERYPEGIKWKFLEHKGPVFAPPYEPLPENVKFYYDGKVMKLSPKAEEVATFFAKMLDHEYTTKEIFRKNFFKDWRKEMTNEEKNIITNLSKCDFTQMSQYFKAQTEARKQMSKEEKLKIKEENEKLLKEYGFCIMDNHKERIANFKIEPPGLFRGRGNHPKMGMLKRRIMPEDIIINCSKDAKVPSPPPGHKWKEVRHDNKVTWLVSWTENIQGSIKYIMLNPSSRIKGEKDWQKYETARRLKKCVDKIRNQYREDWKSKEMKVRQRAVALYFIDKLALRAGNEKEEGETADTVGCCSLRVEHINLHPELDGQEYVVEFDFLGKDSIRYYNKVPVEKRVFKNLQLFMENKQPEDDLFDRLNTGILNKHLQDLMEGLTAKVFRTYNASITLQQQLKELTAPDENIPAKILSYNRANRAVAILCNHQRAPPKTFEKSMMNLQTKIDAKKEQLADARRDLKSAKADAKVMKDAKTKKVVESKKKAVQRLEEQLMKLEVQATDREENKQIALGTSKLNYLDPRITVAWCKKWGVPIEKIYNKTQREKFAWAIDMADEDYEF
In short: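 Daily schedule: tumor biopsies taken at baseline and 2–4 h after infusion start on cycle 1 day 3. Top1 quantified by validated immunofluorescence assay (pg/μg protein). Pre-dose value had to exceed twice the LLQ to allow detection of a 50% reduction. Reported as percent change from baseline for each patient.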

[3] = cited from earlier work
[4] = Plasma and urine pharmacokinetics; format: in vivo, human; details: for AUC(0-t) / Cmax / AUC(0-inf) / half-life: human, plasma, intravenous
Top1 [5] = biological target: T1, Top1; test: Top1 levels in PBMCs; format: in vivo
In short: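 PBMCs collected in the daily trial before dosing and 4 h after infusion start on cycle 1 days 1 and 3. Top1 measured by validated immunofluorescence assay, expressed as pg/10^7 cells. Reportable only if pre-dose Top1 exceeded twice the LLQ; samples also had to pass assay QC. Result given as percent change from baseline per patient.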

[6] = system: patients with advanced solid tumors; test: Phase I trial, daily schedule; format: in vivo
γH2AX = γH2AX in hair follicles; format: in vivo, human; details: 4 patients, daily trial, 4-6 h post-infusion vs pre-infusion; p=0.027, 1-sided
[7] = weekly trial, Total (N=21), all dose levels, SD of geometric mean in parenthesis
[8] = weekly trial, W1, 60 mg/m^2 over 3 h, N=6, SD of geometric mean in parenthesis
[9] = weekly trial, W2, 90 mg/m^2 over 3 h, N=8, SD of geometric mean in parenthesis
[10] = weekly trial, W3, 135 mg/m^2 over 3 h, N=7, SD of geometric mean in parenthesis

COc1cc2c3c(n(CCCN4CCOCC4)c(=O)c2cc1OC)-c1cc2c(cc1C3=O)OCO2 [indotecan]
Maximum tolerated dose (MTD) ([1]; days 1, 8, 15 in 28-day cycles, iv over 3 h): 90 mg/m^2 | Principal toxicity ([1]; in vivo): myelosuppression | Objective response (RECIST) ([1]; weekly schedule, 21 patients): No objective responses were observed on either schedule; also recorded: no patient on either schedule had an objective response | Number of patients with significant Top1 decreases in post-treatment biopsies (Top1 [2]): 3 | Drug in the unbound state (protein binding) [3]: approximately 2% | Renal excretion 0–24 h ([4]; daily trial, D1, 2.5 mg/m^2 over 1 h, N=1): 0.49% dose | Renal excretion 0–24 h ([4]; daily trial, D2, 5 mg/m^2 over 1 h, N=3, SD of geometric mean in parenthesis): 0.48% (0.21%) % dose | Renal excretion 0–24 h ([4]; daily trial, D3, 10 mg/m^2 over 1 h, N=1): 0.36% dose | Renal excretion 0–24 h ([4]; daily trial, D4, 20 mg/m^2 over 1 h, N=1): 0.26% dose | Renal excretion 0–24 h ([4]; daily trial, D5a, 60 mg/m^2 over 1 h, N=6, SD of geometric mean in parenthesis): 0.18% (0.17%) % dose | Renal excretion 0–24 h ([4]; daily trial, D6, 80 mg/m^2 over 1 h, N=3, SD of geometric mean in parenthesis): 0.26% (0.03%) % dose | Renal excretion 0–24 h ([4]; daily trial, Total (N=20), all dose levels, SD of geometric mean in parenthesis): 0.24% (0.17%) % dose | Clearance as share of human hepatic blood flow ([4]; hepatic blood flow from ref 15): approximately 2% | AUC(0-t) ([4]; 2.5 mg/m2, AUC0–24, daily trial, D1, 2.5 mg/m^2 over 1 h, N=1): 547 ng·h/mL | Cmax ([4]; 2.5 mg/m2, Cmax, daily trial, D1, 2.5 mg/m^2 over 1 h, N=1): 94.3 ng/mL | AUC(0-t) ([4]; 5 mg/m2, AUC0–24, daily trial, D2, 5 mg/m^2 over 1 h, N=3, SD of geometric mean in parenthesis): 1450 ng·h/mL | Cmax ([4]; 5 mg/m2, Cmax, daily trial, D2, 5 mg/m^2 over 1 h, N=3, SD of geometric mean in parenthesis): 191 ng/mL | AUC(0-inf) ([4]; 60 mg/m2): 56400 ng·h/mL | AUC(0-t) ([4]; 60 mg/m2, AUC0–24, daily trial, D5a, 60 mg/m^2 over 1 h, N=6, SD of geometric mean in parenthesis): 12800 ng·h/mL | AUC(0-t) ([4]; 60 mg/m2, AUC0–24, weekly trial, W1, 60 mg/m^2 over 3 h, N=6, SD of geometric mean in parenthesis): 13700 ng·h/mL | Cmax ([4]; 60 mg/m2, Cmax, daily trial, D5a, 60 mg/m^2 over 1 h, N=6, SD of geometric mean in parenthesis): 1610 ng/mL | Cmax ([4]; 60 mg/m2, Cmax, weekly trial, W1, 60 mg/m^2 over 3 h, N=6, SD of geometric mean in parenthesis): 1270 ng/mL | half-life ([4]; 60 mg/m2, t1/2, weekly trial, W1, 60 mg/m^2 over 3 h, N=6, SD of geometric mean in parenthesis): 89 h | AUC(0-t) ([4]; 80 mg/m2, AUC0–24, daily trial, D6, 80 mg/m^2 over 1 h, N=3, SD of geometric mean in parenthesis): 14700 ng·h/mL | Cmax ([4]; 80 mg/m2, Cmax, daily trial, D6, 80 mg/m^2 over 1 h, N=3, SD of geometric mean in parenthesis): 1650 ng/mL | AUC(0-inf) ([4]; 90 mg/m2): 88600 ng·h/mL | AUC(0-t) ([4]; 90 mg/m2, AUC0–24, weekly trial, W2, 90 mg/m^2 over 3 h, N=8, SD of geometric mean in parenthesis): 18700 ng·h/mL | Cmax ([4]; 90 mg/m2, Cmax, weekly trial, W2, 90 mg/m^2 over 3 h, N=8, SD of geometric mean in parenthesis): 1690 ng/mL | half-life ([4]; 90 mg/m2, t1/2, weekly trial, W2, 90 mg/m^2 over 3 h, N=8, SD of geometric mean in parenthesis): 74 h | AUC(0-inf) ([4]; 135 mg/m2): 70800 ng·h/mL | AUC(0-t) ([4]; 135 mg/m2, AUC0–24, weekly trial, W3, 135 mg/m^2 over 3 h, N=7, SD of geometric mean in parenthesis): 21500 ng·h/mL | Cmax ([4]; 135 mg/m2, Cmax, weekly trial, W3, 135 mg/m^2 over 3 h, N=7, SD of geometric mean in parenthesis): 1930 ng/mL | half-life ([4]; 135 mg/m2, t1/2, weekly trial, W3, 135 mg/m^2 over 3 h, N=7, SD of geometric mean in parenthesis): 50 h | Inter-patient variability, coefficient of variation in drug clearance ([4]; in vivo): 58% | Clearance ([4]; patients): 1 L/h/m^2 | CL [4, 7]: 1.27 (0.74) L/h/m^2 | Renal excretion 0–24 h [4, 7]: 0.19% (0.13%) % dose | Vss [4, 7]: 109 (69) L/m^2 | CL [4, 8]: 1.06 (0.34) L/h/m^2 | Renal excretion 0–24 h [4, 8]: 0.21% (0.08%) % dose | Vss [4, 8]: 116 (121) L/m^2 | CL [4, 9]: 1.02 (0.73) L/h/m^2 | Renal excretion 0–24 h [4, 9]: 0.15% (0.13%) % dose | Vss [4, 9]: 99.3 (32.6) L/m^2 | CL [4, 10]: 1.91 (0.73) L/h/m^2 | Renal excretion 0–24 h [4, 10]: 0.22% (0.16%) % dose | Vss [4, 10]: 114 (39) L/m^2 | Effects of treatment on PBMC Top1 levels (Top1 [5]; DL-D2 through DL-D6, 4 h after start of infusion, cycle 1 days 1 and 3): inconclusive | Decrease in PBMC Top1 level (Top1 [5]; patients #0003 and #0015, post-dose vs baseline): > 70% | Maximum tolerated dose (MTD) ([6]; daily for 5 days in 28-day cycles, iv over 1 h): 60 mg/m^2/day | Objective response (RECIST) ([6]; daily schedule, 21 patients): No objective responses were observed on either schedule; also recorded: no patient on either schedule had an objective response | Principal toxicity ([6]; in vivo): myelosuppression | γH2AX formation in hair bulbs (γH2AX): induced significant DNA damage
